The results in this text go back to ChEMBL document CHEMBL1145517, “Kinetic characterization of squalene synthase from Trypanosoma cruzi: selective inhibition by quinuclidine derivatives” (Antimicrob Agents Chemother, 2007).

Where only a bound is given, the exact number is not on record here.

A short description of data set [1]: Selectivity index, ratio of IC50 for rat L6 cells over IC50 for intracellular Trypanosoma cruzi amastigotes. In kind it is functional.
The nature of data set [2]: Selectivity index, ratio of IC50 for human recombinant squalene synthase over IC50 for Trypanosoma cruzi squalene synthase. The method, boiled down: (§1)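 T. cruzi enzyme was purified TcSQS24/36; human SQS was E. coli extract expressing pHSS16. Stopped with NaOH, squalene carrier added, TLC in toluene-ethyl acetate 9:1, squalene zone counted by scintillation. Index = human IC50 / T. cruzi IC50.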

The target of the next data set is T1, Squalene synthase (Homo sapiens, UniProt P37268).
T1 sequence (P37268 whole entry): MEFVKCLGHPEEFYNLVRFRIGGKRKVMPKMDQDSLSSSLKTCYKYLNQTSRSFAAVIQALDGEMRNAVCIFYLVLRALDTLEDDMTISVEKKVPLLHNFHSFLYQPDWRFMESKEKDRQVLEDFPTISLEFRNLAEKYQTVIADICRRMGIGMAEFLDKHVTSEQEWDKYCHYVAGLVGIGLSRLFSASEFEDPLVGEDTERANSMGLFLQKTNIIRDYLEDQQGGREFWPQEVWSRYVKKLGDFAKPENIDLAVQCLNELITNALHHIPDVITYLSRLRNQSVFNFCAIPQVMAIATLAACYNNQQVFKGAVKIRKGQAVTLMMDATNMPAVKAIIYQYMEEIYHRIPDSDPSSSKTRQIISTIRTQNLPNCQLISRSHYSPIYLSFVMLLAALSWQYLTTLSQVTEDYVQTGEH
Nature of the data set: Inhibition of human recombinant squalene synthase. The method, boiled down:
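The enzyme source was extracts of E. coli expressing truncated human SQS. Activity was measured as [3H]FPP-to-squalene conversion at 0.5 μM FPP and 0.25 mM NADPH in pH 7.4 MOPS-NaOH with MgCl2, CHAPS, Tween 80 and DTT, for 5 min at 37°C. Reactions were stopped with NaOH, squalene was separated by silica TLC (toluene-ethyl acetate 9:1) and counted by scintillation, and IC50 was curve-fitted.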

Data set [3] in a line: Inhibition of Trypanosoma cruzi recombinant squalene synthase. The method, boiled down:
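The enzyme was purified His-tagged T. cruzi SQS expressed in E. coli, truncated by 24 N-terminal and 36 C-terminal residues. Activity was measured as [3H]FPP-to-[3H]squalene conversion in pH 7.4 MOPS-NaOH with 20 mM MgCl2, 5 mM CHAPS, 1% Tween 80, 10 mM DTT, 0.25 mM NADPH and 0.5 μM FPP, 5 min at 37°C. Reactions were stopped with NaOH, squalene was separated by silica TLC and counted by scintillation, and IC50 was curve-fitted.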

Data set [4] relates to Trypanosoma cruzi. Nature of the data set: Activity of Trypanosoma cruzi microsomal or mitochondrial squalene synthase.
A further data set is filed under the species Homo sapiens. Nature of the data set: Activity of human double-truncated squalene synthase. The method in brief: as §1
The test system of data set [5] is Trypanosoma cruzi. The data set can be described thus: Activity of Trypanosoma cruzi glycosomal squalene synthase.
In data set [6] the test system is Trypanosoma cruzi. Nature of the data set: Activity of Trypanosoma cruzi truncated squalene synthase 24/36. The method, boiled down:
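Purified N-His-tagged TcSQS24/36 (E. coli, IMAC then MonoQ) in 50 mM MOPS-NaOH pH 7.4, 20 mM MgCl2, 5 mM CHAPS, 1% Tween 80, 10 mM DTT, 0.025 mg/ml BSA. [3H]FPP to [3H]squalene, 5 min at 37°C. FPP Km: 1–20 μM FPP with 2 mM NADPH. NADPH Km: 5–400 μM NADPH with 20 μM FPP. Nonlinear hyperbolic fits.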

In a further data set the test system is Saccharomyces cerevisiae. The data set can be described thus: Activity of Saccharomyces cerevisiae C-terminal truncated squalene synthase.
Data set [7] has as its system Leishmania mexicana. Nature of the data set: Activity of Leishmania mexicana microsomal or mitochondrial squalene synthase.
Data set [8] relates to Leishmania mexicana. Nature of the data set: Activity of Leishmania mexicana glycosomal squalene synthase.
The subject of data set [9] is Trypanosoma cruzi. The data set can be described thus: Antitrypanosomal activity against intracellular Trypanosoma cruzi amastigotes in rat L6 cells. In kind it is functional, organism-based. The method in brief: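 L6 rat myoblasts were seeded at 2,000 cells/well in RPMI 1640 with 10% FBS and 2 mM L-glutamine. After 24 h, 5,000 Tulahuen C2C4 trypomastigotes expressing lacZ were added with twofold serial drug dilutions. Plates were incubated 4 days at 37°C in 5% CO2. CPRG/Nonidet was then added, and colour was read at 540 nm after 2–4 h. IC50 came from the sigmoidal inhibition curve.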

A further data set concerns L6. The data set can be described thus: Growth inhibition of rat L6 cells. In kind it is cell-based.
Substrate in data set [10]: CC(C)=CCC/C(C)=C/CC/C(C)=C/COP(=O)(O)OP(=O)(O)O
The data set can be described thus: (§2) Activity of human full length squalene synthase expressed in baculovirus.

Substrate in data set [11]: NC(=O)c1ccc[n+]([C@@H]2O[C@H](COP(=O)([O-])OP(=O)(O)OC[C@H]3O[C@@H](n4cnc5c(N)ncnc54)[C@H](OP(=O)(O)O)[C@@H]3O)[C@@H](O)[C@H]2O)c1
The data set is described as §2.

Consider `CCOC(=O)c1ccc(C2=CN3CCC2CC3)cc1`, for which the entries for the “Ratio IC50” value in data set [1] and in data set [2] were 17 and 140, respectively. Also, the IC50 at Squalene synthase was determined as 7000 nM; in [3] it was 50 nM.
Turning to `CC(C)=CCC/C(C)=C/CC/C(C)=C/COP(=O)(O)OP(=O)(O)O`, the Km in the data set with Trypanosoma cruzi [4] amounted to 2.3 µM; in the data set filed under Homo sapiens, 2.8 µM; in the data set with Trypanosoma cruzi [5], 2.8 µM; in the data set on Trypanosoma cruzi [6], 5.25 µM; in the data set with Saccharomyces cerevisiae, 2.5 µM; with Leishmania mexicana [7], 2.8 µM. Moreover, the Km in the data set with Leishmania mexicana [8] amounted to 3.2 µM. Also, the Vmax in the data set on Trypanosoma cruzi [4] was 1.18 nmol/min/mg; in the data set on Trypanosoma cruzi [5] it was 0.97 nmol/min/mg; in the data set with Trypanosoma cruzi [6], 1430 nmol/min/mg; in the data set on Leishmania mexicana [7], 0.98 nmol/min/mg; in the data set on Leishmania mexicana [8] it was 0.75 nmol/min/mg.
With `CO[C@H]1CN(c2ccc(C#C[C@@]3(O)CN4CCC3CC4)c(Cc3ccccc3)n2)C[C@H]1O`, the results for the IC50 (in the data set with Trypanosoma cruzi [9]; on Squalene synthase; in [3]) were 8 nM, 1.5 nM and 0.84 nM, respectively. Further, the Ratio IC50 in [2] worked out at 1.8.
`O[C@]1(C#Cc2cccc(OCc3ccccc3)c2)CN2CCC1CC2`: the “Ratio IC50” value in data set [1] was 4.7; in data set [2] it was more than 13. Further, the concentration for half-maximal inhibition (IC50) in the data set on L6 is 45000 nM; in the data set with Trypanosoma cruzi [9] it was 9600 nM; on Squalene synthase, more than 20000 nM; in data set [3] it was 1500 nM.
For `C1=C(Cc2ccc(-c3ccccc3)cc2)C2CCN1CC2`, the figures for the “Ratio IC50” value in [1] and in data set [2] were 4.4 and more than 27, respectively. The 50% inhibitory concentration (IC50) with L6 is 20500 nM; in the data set on Trypanosoma cruzi [9], 4700 nM; at Squalene synthase, more than 20000 nM; in data set [3], 730 nM.
In the case of `COCCCOc1ccc(C#C[C@@]2(O)CN3CCC2CC3)c(Cc2ccccc2)n1`, the IC50 amounted to 11 nM in the data set with Trypanosoma cruzi [9], 6 nM at Squalene synthase and 3.52 nM in [3]. Further, the Ratio IC50 in data set [2] is 1.7.
As for `NC(=O)c1ccc[n+]([C@@H]2O[C@H](COP(=O)([O-])OP(=O)(O)OC[C@H]3O[C@@H](n4cnc5c(N)ncnc54)[C@H](OP(=O)(O)O)[C@@H]3O)[C@@H](O)[C@H]2O)c1`, the Km in the data set with Trypanosoma cruzi [4] amounted to 33 µM; in the data set with Trypanosoma cruzi [5], 40 µM; with Trypanosoma cruzi [6] it was 23.3 µM; in the data set with Saccharomyces cerevisiae it was 530 µM; in the data set with Leishmania mexicana [7], 57 µM; with Leishmania mexicana [8] it was 62 µM. Besides, the Vmax with Trypanosoma cruzi [4] came out at 0.76 nmol/min/mg; in the data set with Trypanosoma cruzi [5], 0.43 nmol/min/mg; in the data set on Trypanosoma cruzi [6], 1850 nmol/min/mg; in the data set with Leishmania mexicana [7], 0.84 nmol/min/mg; in the data set on Leishmania mexicana [8], 0.58 nmol/min/mg.
In the case of `C(#Cc1ccc(OCc2ccccc2)cc1)C1=CN2CCC1CC2`, the entries for the “Ratio IC50” value in [1] and in data set [2] were 15 and 0.3, respectively. The IC50 came out at 47200 nM in the data set with L6, 3100 nM with Trypanosoma cruzi [9], 250 nM at Squalene synthase and 830 nM in data set [3].

B1: Squalene synthase (Homo sapiens), P37268 (protein)
chain: T1 sequence (P37268 whole entry)
With B1, the figures for the Km in [10] and in data set [11] were 2.3 µM and 430 µM, respectively. Also, the Vmax was 4800 nmol/min/mg in [10] and 3800 nmol/min/mg in data set [11].

Usually IC50 stands for the concentration at which inhibition is half-maximal. As usually defined, the Km is the concentration of substrate that gives half-maximal velocity. In general, Vmax refers to the rate approached at saturating substrate.
